Source: PubChem
Shown are actives, neighbours in structure and some others; about 1.8% of the full set was active somewhere.
Tn7 DDE FP: DD(E)-Tn7 binding inhibition, primary FP screen; P02675; inhibition, % at 8.3 µM; FP displacement of FITC-Tn7 peptide from fibrin DD(E); 0% = median of compound wells per plate; hit rate 0.13% among 370,000;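 active = inhibition above the mean of compounds falling within the control limits plus 3 SD of them, cut at about 14% in these data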
Target sequence (P02675 whole entry, looked up): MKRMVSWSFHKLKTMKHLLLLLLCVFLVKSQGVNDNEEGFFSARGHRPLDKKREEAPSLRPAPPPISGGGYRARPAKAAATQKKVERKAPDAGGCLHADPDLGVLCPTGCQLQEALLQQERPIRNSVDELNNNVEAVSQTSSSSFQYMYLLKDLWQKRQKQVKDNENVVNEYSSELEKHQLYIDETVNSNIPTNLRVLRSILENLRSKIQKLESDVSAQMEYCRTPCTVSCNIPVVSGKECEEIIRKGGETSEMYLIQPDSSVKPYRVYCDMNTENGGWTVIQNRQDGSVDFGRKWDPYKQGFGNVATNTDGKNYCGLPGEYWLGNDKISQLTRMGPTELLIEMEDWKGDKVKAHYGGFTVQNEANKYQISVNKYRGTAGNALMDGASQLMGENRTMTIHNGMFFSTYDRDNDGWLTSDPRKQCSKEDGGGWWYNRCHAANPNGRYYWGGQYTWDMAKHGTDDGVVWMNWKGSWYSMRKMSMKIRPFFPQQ
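system = human fibrin DD(E) protein | quantity = DD(E) 2 µM final | medium = Tris/NaCl/CaCl2 buffer, pH 7.8 | also added = labelled Tn7 tracer, 0.1 µM | compound dosing = single point at 8.3 µM | timing = compound with protein 10 min, then 3 h after probe, room temperature | signal = FP measurement | benchmarks = Aha-Tn7 high control | repeats = one replicate per compound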
GRK2 inh: blocks RNA aptamer binding to human GRK2. hit rate 0.59% among 330,000. inhibition of aptamer binding, % at 10 µM. bead flow cytometry, FAM-aptamer displacement from GRK2. P25098;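 active = inhibition of aptamer binding above 40%, roughly 3 SD of noise, on plates passing a quality check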;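 also: median bead fluorescence of bound FAM aptamer so fluorescent compounds give negative values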
CAL PDZ FP-1: CAL PDZ (human) peptide binding inhibition | purified CAL PDZ, TMR-peptide fluorescence polarization, 1 h | inhibition, % at 24.9 µM | hit rate 0.92% among 300,000;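 active = mean inhibition of at least 30% with at least half of replicates also reaching 30%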
CAL PDZ FP-2: blocks peptide binding to human CAL PDZ domain; Q9HD26; purified CAL PDZ, TMR-peptide fluorescence polarization, 1 h; inhibition, % at 20 µM; hit rate 0.02% among 330,000; AID 504414;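 active = highest replicate inhibition of at least 40%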
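Assay system – tagged CAL PDZ protein CerCALP, purified · Timing – 1 h at RT · Compound – single point, 20 µM · Measured by – fluorescence polarization from S- and P-plane intensities, G-factor corrected · Evaluation – inhibition from polarization loss · Probe or stimulus – TMR reporter peptide T*-PRC34 · Buffer or medium – pH 7.4 phosphate-saline buffer, reducing agent, detergent, IgG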
ARNT TACC3 PPI: disruptors of human ARNT/TACC3 interaction; AlphaScreen His-ARNT PAS-B/GST-TACC3 binding, luminescence; TACC3 fragment carries E629A point mutation; inhibition, % at 9.99 µM; hit rate 0.66% among 390,000;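 active = mean inhibition of replicates at least 50% and at least half of replicates each reaching 50%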
Tn6 DDE FP: disrupts Tn6 cyclic peptide binding to fibrin D-Dimer-E complex; Fibrin DD(E) TRITC-Tn6 fluorescence polarization displacement; P02675; hit rate 0.21% among 370,000; inhibition, % at 8.3 µM;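 active = inhibition above a per-campaign cutoff: mean of compounds within control limits plus 3 SD, cut at about 15% in these data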
Hits are given with their value; – = inactive; · = no result shown; + = active, no number.

SMILES	Tn7 DDE FP	GRK2 inh	CAL PDZ FP-1	CAL PDZ FP-2	ARNT TACC3 PPI	Tn6 DDE FP
CN(c1ccc(OCC(=O)OCC(=O)Nc2ccc([N+](=O)[O-])cc2)cc1)S(=O)(=O)c1cccs1	–	·	95	–	–	–
O=C(N/N=C\c1ccccn1)c1ccccc1O	–	–	–	–	59	–
O=C(NC(Cc1ccccc1)C(=O)O)c1ccco1 (stereo not given)	–	–	32	–	–	–
COc1ccc(N2CCN(Cc3nc(N)nc(Nc4ccccc4OC)n3)CC2)cc1	–	–	–	–	49.8	–
COCc1cn(CC[C@@H]2CC[C@H](NC(=O)Cc3cccnc3)[C@H](CO)O2)nn1	·	·	·	·	–	·
CCCNC(=O)Nc1ccc2c(c1)OC[C@@H](C)N(C(=O)CC)C[C@H](C)[C@H](OC)CN(C)C2=O	·	·	·	·	–	·
CCCNC(=O)Nc1ccc2c(c1)OC[C@H](C)N(C(=O)C1CCC1)C[C@@H](C)[C@@H](OC)CN(C)C2=O	·	·	·	·	–	·
COc1ccc(CCNC(=O)CCNC(=O)c2ccc(Br)cc2)cc1OC	–	–	–	–	–	–
CCOC(=O)N1CCN(S(=O)(=O)c2ccc(C(=O)Nc3nnc(CC)o3)cc2)CC1	–	–	–	–	–	–
CCOC(=O)c1cc(C#N)c(SCC(=O)c2cc(C#N)c(SC)nc2C)nc1C	–	–	–	–	–	–
N#CCSc1nc2sc3c(c2c(=O)n1C1CCCCC1)CCCC3	–	–	·	–	–	–
Nc1c2c(nc3ccccc13)CSCC2	–	–	50	–	–	–
CC(=O)c1ccccc1C(=O)N(C)C1CCCN(Cc2ccccc2F)C1 (stereo not given)	–	–	·	–	–	–
CNC[C@H]1Oc2c(NC(=O)Nc3ccccc3)cccc2C(=O)N([C@H](C)CO)C[C@H]1C	·	·	·	·	–	·
O=C(NCc1ccccc1)c1nc(S(=O)(=O)Cc2ccccc2)ncc1Cl	–	–	+	–	–	–
Cc1ccc(Cl)cc1NC(=O)C[n+]1ccc(Cc2ccc([N+](=O)[O-])cc2)cc1	–	–	–	–	51	–
COc1ccc(NC(=O)CSc2nc3sc(C)cc3c(=O)n2C)c(OC)c1	–	–	80	–	–	–
C[C@@H]1CN([C@H](C)CO)C(=O)c2cc(NC(=O)Nc3ccc4c(c3)OCO4)ccc2O[C@@H]1CN(C)CC1CCCCC1	·	·	·	·	–	·
O=C(N/N=C1\C/C(=N\NC(=O)c2ccncc2)c2ccccc21)c1ccncc1	–	–	·	–	67	–
COCc1nnc(NC(=O)c2ccc(S(=O)(=O)N3CCCC3)cc2)o1	–	–	–	–	49	–
N=C1/C(=C\c2ccc(Br)o2)C(=O)N=C2SC(CC(=O)N3CCCCC3)=NN12	–	–	–	–	–	–
CC1CCc2cc(F)ccc2N1C(=O)c1cccs1 (stereo not given)	–	–	31.6	–	–	–
CCCCOCCCNC(=O)C[C@H]1C[C@@]2(C(=O)OC)C(=C[C@H](COCc3ccccc3)O[C@@H]2C)N(CCC2=CCCCC2)C1=O	–	·	·	·	·	–
C=CCN1C(=O)c2n[nH]c(COC)c2C1c1ccc(C)cc1 (stereo not given)	–	·	·	·	·	–
COc1cc(C(=O)Nc2cccc(C(C)=O)c2)cc(OC)c1OC	–	–	·	–	–	–
SMILES	Tn7 DDE FP	GRK2 inh	CAL PDZ FP-1	CAL PDZ FP-2	ARNT TACC3 PPI	Tn6 DDE FP
Cc1nc(C)c(C(=O)C2=C(O)C(=O)N(CCN3CCOCC3)C2c2ccco2)s1 (stereo not given)	–	–	–	–	49.5	–
Cc1ccc(C(=O)Nc2cccc(C(=O)N3CCOCC3)c2)cc1Cl	–	–	63	–	–	–
CC(O)CNCCCOc1cccc(Oc2ccccc2)c1 (stereo not given)	–	–	111	134	–	–
CN1CCN(CC(=O)Nc2ccccc2[N+](=O)[O-])CC1	–	–	–	–	–	–
O=C(CCc1ccccc1O)N/N=C/c1ccc(Sc2cccc3cccnc23)o1	–	–	–	–	66.0	–
COc1ccc(CNc2nc(=S)[nH]c3cc(OC)c(OC)cc23)cc1	–	–	–	–	51.2	–
N#Cc1c(SCC(=O)Nc2nncs2)sc2c(O)cc(=O)[nH]c12	–	41.0	–	–	·	–
CN(C)Cc1cn(CC[C@@H]2CC[C@@H](N)[C@H](CO)O2)nn1	·	·	·	·	–	·
CC(C)Sc1nc2[nH]ncc2c(=O)[nH]1	–	–	–	–	–	–
COc1cc(C(=O)N/N=C/c2ccccn2)cc(OC)c1OC	–	–	–	–	48	–
O=C(Nc1cccc(C(F)(F)F)c1)c1csc(-c2ccncc2)n1	–	–	–	–	·	–
COc1ccccc1/C=C/C(=O)Nc1cccc(C(C)=O)c1	–	–	–	–	–	–
COCC(C)n1c(C)cc(C(=O)Cn2nc(C(=O)O)c3ccccc3c2=O)c1C (stereo not given)	–	–	37.4	–	–	–
CN(C)c1ccc(O)c2c1CC1CC3[C@@H](N(C)C)C(=O)C(C(N)=O)C(=O)[C@]3(O)C(=O)C1C2=O (stereo not given in full)	–	–	–	–	59.7	–
C[C@@H]1CN([C@H](C)CO)C(=O)CCCn2cc(nn2)CO[C@H]1CN(C)Cc1cccc(C(F)(F)F)c1	·	·	·	·	–	·
O=C(CSc1nc2ccccc2c(=O)n1-c1ccc(F)cc1)Nc1cc(S(=O)(=O)N2CCOCC2)ccc1Cl	–	53	–	–	–	–
Cc1noc(C)c1NC(=O)N(C)C[C@@H]1OCCCC[C@H](C)Oc2ccc(NS(=O)(=O)c3ccc(F)cc3)cc2C(=O)N([C@H](C)CO)C[C@@H]1C	·	·	·	·	–	·
CC(=O)Nc1sc(N/N=C\c2cccc(Cl)c2)nc1-c1cccs1	–	–	–	–	–	–
O=C1CS/C(=N/N=C/c2ccccc2)N1c1ccc(O)cc1	–	–	79.4	·	–	–
CO[C@@H]1CN(C)C(=O)c2cc(NC(=O)Nc3cc(F)ccc3F)ccc2OC[C@@H](C)NC[C@H]1C	·	·	·	·	–	·
COc1ccccc1-c1cnc2c(c1)C(=O)N([C@H](C)CO)C[C@H](C)[C@@H](CN(C)C(=O)c1ccncc1)O2	·	·	·	·	–	·
COc1ccc(C(=O)N/N=C/c2ccccn2)cc1OC	–	–	–	–	–	–
FC(F)(F)c1cnc(-c2cnc(-c3ccncc3)nc2)c(Cl)c1	–	–	–	–	–	–
C[C@@H]1CN([C@H](C)CO)C(=O)c2cc(NC(=O)Cc3ccccc3)ccc2O[C@@H](C)CCCCO[C@@H]1CN(C)S(=O)(=O)c1cn(C)cn1	·	·	·	·	–	·
O=C(NCCc1ccccc1)C1CCC(CNS(=O)(=O)c2ccc(F)cc2)CC1 (stereo not given)	–	–	40.6	–	–	–
C1CCCC(NC2=NCCO2)CCC1	·	–	59	–	–	·
CNc1nc(NN)nc(Nc2ccccc2)n1	–	–	58	–	–	–
CCOP(=O)(OCC)C(NC(=O)C(F)(F)F)c1ccccc1 (stereo not given)	–	64	–	–	–	–
CCCN1C[C@H](C)[C@@H](OC)CN(C)C(=O)c2cc(NC(=O)c3ccno3)ccc2OC[C@@H]1C	·	·	·	·	–	·
